Screening results as filed in PubChem BioAssay.
L major viab – reduces viability of Leishmania major promastigotes. resazurin fluorescence viability. inhibition, % at 10 µM. actives 9% (n = 200,000). AID 1063;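 also: promastigotes grown with compound for 44 hours at 28 °C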
T cruzi inh – T. cruzi replication inhibition; T. cruzi beta-gal in NIH3T3, luminescence, 90 h; inhibition, % (concentration not given with the values); actives 1.4% (n = 300,000); AID 1885;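 active = mean inhibition across valid replicates above about 55%, limit read from the data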;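 also: signal also drops with host cell toxicity which is not excluded here; higher percent means less beta-gal luminescence so fewer parasites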
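System: Mouse NIH/3T3 fibroblasts infected with β-gal-expressing T. cruzi Tulahuen C4 | Quantity: NIH/3T3 cells, 5,000 per well | Reagent: 5000 reporter trypomastigotes per well | Dosing: Compound pinned at 50 nL/well, DMSO | Schedule: 3 h host attachment, then at least 90 h co-culture | Detection: GalScreen luminescence, 60 min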
NALP3 yeast inh – NALP3 inhibition in yeast; inhibition, % at 10 µM; actives 0.39% (n = 330,000); AID 2825; Yeast reconstituted NLRP3/ASC/caspase-1, beta-gal luminescence, 24 h;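 active = inhibition of 50% or more; inactive = inhibition below 50%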
NALP1 inh – NALP1 inhibition; S. cerevisiae NALP1/ASC/caspase-1 growth, X-gal OD620, 72 h; inhibition, % at 10 µM; actives 0.61% (n = 280,000); AID 2071; in the data active = inhibition mostly above about 24%, no sharp cut-off; inactive = mostly below about 32%
PolyA inhibitor – inhibitors of polyadenylation in S. cerevisiae. S. cerevisiae SKY197-pL101 polyadenylation reporter, beta-gal luminescence; efflux-impaired pdr1/pdr3 knockout yeast; score 100 = 6 SD above DMSO. activity score, % at 12 µM. AID 1875. actives 0.02% (n = 300,000);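 active = lowest replicate activity score at least 50, where 100 means six control SD above control mean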;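 also: yeast exposed to compound for 9 h at 30 °C; higher score means more reporter readthrough which indicates perturbed polyadenylation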
Calb FLC – affects C. albicans growth with fluconazole; C. albicans CaCi-2 + fluconazole, Alamar Blue growth, 48 h; growth inhibition, % (concentration not given with the values); actives 0.57% (n = 300,000);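 active = growth inhibition above about 58% in most replicates, limit read from the data, passing the limit was not always enough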;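 also: all wells also contain fluconazole at 8 µg/ml as a sub-toxic cotreatment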
NALP3 yeast conf – confirmation of NALP3 inhibitors in yeast; AID 435006; inhibition, % at 10 µM; shares compounds with NALP3 yeast inh; yeast expressing human NALP3, luminescence; actives 81% (n = 1,300); in the data active = inhibition above about 48%
Casp1-ASC yeast – counter-screen for NALP3 inhibitors: yeast caspase-1-ASC; actives 66% (n = 1,000); yeast expressing Caspase-1-ASC, luminescence counter screen; inhibition, % at 10 µM; AID 488784; shares compounds with NALP3 yeast inh
NALP3 yeast rt – yeast NALP3 inhibition, confirmed on retest. shares compounds with NALP3 yeast inh. yeast expressing human NALP3, luminescence read-out. inhibition, % at 10 µM. actives 53% (n = 1,000)
Each line names hits and unclear results; the compound was inactive in the other large screens (follow-up assays come after a bar, where shown). Many of the other results were omitted from the sample, so hits are more common in it than they were. Rule as the data show it, unless noted: active = inhibition above about 50%; inactive = the rest.

CCN(CC)c1ccc(/C=C2\SC(=O)N(C(C)C)C2=O)o1	T cruzi inh 56, NALP3 yeast inh 52 (no result: L major viab) | NALP3 yeast conf inactive | Casp1-ASC yeast 56 | NALP3 yeast rt inactive
CCCSc1ccc2nc(-c3ccccc3)cn2c1	NALP3 yeast inh 51 | NALP3 yeast conf 61 | Casp1-ASC yeast 72 | NALP3 yeast rt 61
CCSc1nnc(NC(=O)c2cccs2)s1	NALP3 yeast inh 53 | NALP3 yeast conf 64 | Casp1-ASC yeast inactive | NALP3 yeast rt inactive
O=C(COC(=O)COc1ccccc1[N+](=O)[O-])NC1CCCCC1	none (no result: L major viab, T cruzi inh, NALP1 inh, PolyA inhibitor, Calb FLC)
CCOC(=O)Cc1csc(NC(=O)c2cc(C)c(C)s2)n1	NALP3 yeast inh 65 (no result: L major viab, T cruzi inh, NALP1 inh, PolyA inhibitor, Calb FLC) | NALP3 yeast conf 60 | Casp1-ASC yeast 79 | NALP3 yeast rt 63
CN(CC(=O)Nc1ccc(C#N)cc1)Cc1ccc(Cl)cc1Cl	NALP3 yeast inh 65 | NALP3 yeast conf 59 | Casp1-ASC yeast 59 | NALP3 yeast rt inactive
O=C(CCCn1c(=S)[nH]c2cc3c(cc2c1=O)OCO3)N1CCN(c2ccccc2)CC1	none
NC(=O)c1ccsc1NC(=O)CS(=O)(=O)c1ccccc1	none (no result: L major viab, NALP1 inh)
COc1ccc(NC(=O)c2cccc([N+](=O)[O-])c2)cc1	none
CSc1nc2ccc(S(=O)(=O)N3CCCCC3)cc2s1	NALP3 yeast inh 63.1 | NALP3 yeast conf 82.3 | Casp1-ASC yeast inactive | NALP3 yeast rt inactive
COc1ccc(-c2nc3c4ccccc4ccn3c2CN2CCCCC2)cc1OC	none (no result: L major viab, NALP1 inh)
C=CCn1c(C)cc(C(=O)CSc2n[nH]c(N)n2)c1C	none
Fc1ccc(-c2nnn(Cc3nc4ccccc4s3)n2)cc1	NALP3 yeast inh 54 | NALP3 yeast conf 65 | Casp1-ASC yeast inactive | NALP3 yeast rt inactive
c1ccc(-c2ccc(-c3nc(-c4ccccn4)no3)cc2)cc1	NALP3 yeast inh 52.9 | NALP3 yeast conf 50.3 | Casp1-ASC yeast inactive | NALP3 yeast rt inactive
O=C1/C(=C/c2cccnc2)SC(=S)N1c1ccc(O)cc1	NALP3 yeast inh 87 (no result: L major viab) | NALP3 yeast conf 89 | Casp1-ASC yeast 90 | NALP3 yeast rt 74
CCOc1ccc(N/C=C/C(=O)c2ccccc2)c([N+](=O)[O-])c1	NALP3 yeast inh 58.9, NALP1 inh 51.3 | NALP3 yeast conf inactive
CC(=O)OCC(=O)C1CCC2C3CC=C4CC(O)CCC4(C)C3CCC12C (stereo unspecified)	NALP3 yeast inh 74 (no result: L major viab, T cruzi inh, NALP1 inh, PolyA inhibitor, Calb FLC) | NALP3 yeast conf 81 | Casp1-ASC yeast 77 | NALP3 yeast rt 66
O=C(NNC(=O)c1cccnc1SCc1cccc([N+](=O)[O-])c1)c1ccc(F)cc1	none
Cc1coc(C)c1C(=O)Nc1ccc2ccccc2c1	none (no result: L major viab)
COC(=O)c1ccc(/C=C(\C#N)c2ccccn2)cc1	NALP3 yeast inh 62.7 | NALP3 yeast conf 52.0 | Casp1-ASC yeast inactive | NALP3 yeast rt inactive
CCOC(=O)Cc1csc(NC(=O)c2ccc(Cl)s2)n1	NALP3 yeast inh 63 (no result: L major viab) | NALP3 yeast conf 73 | Casp1-ASC yeast 75 | NALP3 yeast rt 71
COc1ccc(-c2csc(NC(C)c3nc4cc(Cl)c(Cl)cc4n3CCCO)n2)cc1 (stereo unspecified)	none (no result: L major viab, NALP1 inh)
Cc1sc(NC(=O)c2cccs2)nc1-c1ccccc1	NALP3 yeast inh 68 | NALP3 yeast conf 67 | Casp1-ASC yeast 55 | NALP3 yeast rt inactive
CCCCOc1ccc(/C=N/NC(=O)c2csc(C)c2C)cc1	none
O=C(NC(=S)NNC(=O)c1ccccc1O)c1ccccc1	none (no result: L major viab)
CC(=O)c1cccc(NC(=O)C(C)N(C)CC(=O)Nc2ccc(Cl)cc2)c1 (stereo unspecified)	none (no result: L major viab)
COc1ccc(C(CNC(=O)c2ccc(-c3nc4ccccc4s3)o2)N2CCCC2)cc1 (stereo unspecified)	none (no result: L major viab, T cruzi inh, NALP1 inh, PolyA inhibitor, Calb FLC)
CCN(CC)S(=O)(=O)c1cc(C(=O)O)c(Cl)cc1Cl	none
COc1ccc(OC)c(/C=C/C(=O)N2CCCc3ccccc32)c1	none
CCOC(=O)c1cc(-c2ccccc2)sc1NC(=O)CC	none
Fc1cc(Cl)ccc1NC(=S)NCCN1CCOCC1	none
CC(C)=CCCC(C)CN1CCC(n2nccc2NC(=O)C2CCCC2)CC1 (stereo unspecified)	none (no result: L major viab)
O=C(Nc1ccc(N2CCCCC2)cc1)C(Cl)c1ccccc1 (stereo unspecified)	NALP3 yeast inh 50 | NALP3 yeast conf 56 | Casp1-ASC yeast inactive | NALP3 yeast rt inactive
N#C/C(=C\c1c(N2CCCCCC2)nc2ccccn2c1=O)C(=O)NCc1ccco1	none (no result: L major viab)
N#C/C(=C\c1ccc([N+](=O)[O-])cc1)c1ccccn1	NALP3 yeast inh 55.0 | NALP3 yeast conf 55.6 | Casp1-ASC yeast inactive | NALP3 yeast rt inactive
CC(=O)Oc1ccccc1C(=O)Nc1ccccc1	NALP3 yeast inh 52 (no result: L major viab, NALP1 inh) | NALP3 yeast conf 68 | Casp1-ASC yeast inactive | NALP3 yeast rt inactive
CCN(CC)S(=O)(=O)c1cccc(-c2nc3n(n2)Cc2ccccc2-3)c1	none | NALP3 yeast conf inactive
CCOC(=O)Cc1csc(NC(=O)c2cccc(Cl)c2)n1	NALP3 yeast inh 64 (no result: L major viab, NALP1 inh) | NALP3 yeast conf 60 | Casp1-ASC yeast 68 | NALP3 yeast rt 54
O=C(Nc1ccc(Cl)cc1)Nc1ccc(Cl)c(Cl)c1	NALP3 yeast inh 72 (no result: L major viab, T cruzi inh, NALP1 inh, PolyA inhibitor, Calb FLC) | NALP3 yeast conf 72 | Casp1-ASC yeast inactive | NALP3 yeast rt inactive
O=S(=O)(c1ccsc1)N1CC=C(c2ccccc2)CC1	NALP3 yeast inh 58.4 (no result: L major viab) | NALP3 yeast conf 61.1 | Casp1-ASC yeast inactive | NALP3 yeast rt inactive
NC(=S)N/N=C/c1ccc(C23CC4CC(CC(C4)C2)C3)cc1	T cruzi inh 77, NALP3 yeast inh 64 (no result: L major viab) | NALP3 yeast conf inactive
COC(=O)c1[nH]c2ccc(C)cc2c1NC(=O)C(C)N1CCN(C2CCCCC2)CC1 (stereo unspecified)	none
CCOc1ccc(CSCCNC(=S)Nc2ccc(OC)cc2)cc1	NALP3 yeast inh 67.9 (no result: L major viab) | NALP3 yeast conf 64.5 | Casp1-ASC yeast inactive | NALP3 yeast rt inactive
O=C(C1=C[C@@H](c2csc3ccccc23)C[C@@H](OCc2ccc(CO)cc2)O1)N1CCOCC1	none
CCN1CCN(c2nc(NCCO)c3ccccc3n2)CC1	none (no result: L major viab)
Cn1c2c(c(=O)n(C)c1=O)C(C(F)(F)F)(C(F)(F)F)N=C(c1ccc(Cl)cc1)N2	L major viab 100, NALP3 yeast inh 54, Calb FLC 84 | NALP3 yeast conf 92 | Casp1-ASC yeast 77 | NALP3 yeast rt 88
COc1ccc2c(c1)CC/C2=N\OC(=O)c1cccc(C)c1	NALP3 yeast inh 52 | NALP3 yeast conf inactive
